# Results pooled from the literature.
# Compare with care: the assays were run in different laboratories.
# Cell line: HepG2
# Effect on: cell growth or viability
SMILES,assay,setting,quantity,value
CCOC(=O)c1ccc(-n2c(C)cc(/C=C/c3ccc(OC)cc3)c(C#N)c2=O)cc1,MTT,"50 µM, 24 h",viability,58.1%
Clc1ccc(-c2nc3ccccc3[nH]2)cc1,MTT,48 h,IC50,51.5 µM
COc1ccc(NC(=O)c2c(Nc3ccccc3)sc(C#N)c2NC(=O)CNc2ccc(Br)cc2)cc1,SRB,"10 µM, 48 h",viability,46.2%
CC(=O)Nc1cccc(-n2c(=O)n(C3CC3)c(=O)c3c(Nc4ccc(I)cc4F)n(C)c(=O)c(C)c32)c1,resazurin,"0.1 µM, 72 h",viability,40.7%
COc1ccc(NC(=O)c2c(Nc3ccccc3)sc(C(=O)NN=Cc3ccc(Cl)cc3)c2NC(C)=O)cc1,SRB,"10 µM, 48 h",viability,71.2%
Cc1ccc2nc(-c3ccc(Cl)cc3)[nH]c2c1,MTT,48 h,IC50,28.9 µM
CCOC(=O)c1ccc(-n2c(N)c(C#N)c(CC#N)c(C#N)c2=O)cc1,MTT,"3.125 µM, 24 h",viability,90.2%
COc1ccc(NCC(=O)Nc2c(C#N)sc(Nc3ccccc3)c2C(=O)Nc2ccc(OC)cc2)cc1,SRB,"0.1 µM, 48 h",viability,84.4%
c1ccc2c(-c3nc4ccccc4[nH]3)c3ccccc3cc2c1,MTT,48 h,IC50,9.79 µM
